Screening results from PubChem.
Xi reactivation: activators of X-chromosome reactivation in mouse fibroblasts | XiGFP mouse fibroblasts, % GFP-positive cells imaging, 3 d; cells co-treated with 5-aza-dC sensitizer; scaled so ellipticine positive control = 100% | activation, % at 7.58 µM | 0.055% of 360,000 active | AID 743238;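 active = mean normalized replicate activation at least 10% and every replicate at or above 10%; inconclusive = only one of the two criteria met; inactive = mean below 10% and not all replicates reach 10%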;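 note: 0% = median of on-plate neutral control wells and 100% = ellipticine 6 µM median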
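Assay system: SV40-immortalized XiGFP fibroblast cells, line 68-5-11; buffer or medium: DMEM plus 5-aza-dC sensitizer; compound: one concentration, pinned; timing: compounds 3 days, fix/stain 15 min at room temperature; benchmarks: positive control ellipticine, 6 µM final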
Cneo AK release: causes C. neoformans cell lysis; adenylate kinase release luminescence, 4 h; normalised: neutral wells 0, clomiphene wells 100; lysis activity, % at 15 µM; 0.2% of 360,000 active; AID 651654;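 active = mean lysis activity across replicates of at least 80%, whatever share of replicates individually reach that level; inactive = mean lysis activity below 80%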
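Assay system: Cryptococcus neoformans yeast cells / Dosing: single-point compound dose / Timing: 4 h at 37 °C static, read 1 h later / Measured by: luminescence of released adenylate kinase using an AK detection reagent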
DENV2 CPE rescue: DENV2-induced cell death inhibition | DENV2-infected cells, cytopathic effect rescue, plate reader | 1.7% of 350,000 active | CPE inhibition, % at 9.99 µM; in the data active = CPE inhibition above about 20%, passing the limit was not always enough; inconclusive = no clear call, values can overlap the other calls; tested in BHK-21 cells;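 note: 0% = median of neutral control wells and 100% = median of positive control wells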
F508del corr: correctors of CFTR F508del function in bronchial epithelial cells. activity (quench increase), % at 7.58 µM. 0.36% of 350,000 active. CFBE cells, YFP halide quenching; stimulated with forskolin plus potentiator P3; % fluorescence drop versus neutral controls;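 active = mean added fluorescence quench of at least 8% versus neutral control, with both replicates also reaching 8%; inconclusive = only one of the mean or replicate conditions met; inactive = mean below 8% and not both replicates reaching 8%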;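 note: cells transiently co-express mutant CFTR-F508del with the halide-sensitive YFP; corrector assay measuring rescue of mutant channel to the surface after 24 h compound exposure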
FN deposit inh: fibronectin deposition inhibition; inhibition, % at 12.6 µM; 0.086% of 350,000 active; AH1F fibroblasts, Alexa488-fibronectin deposition fluorescence, overnight; AID 743247;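 active = mean inhibition across replicates of 30% or more, regardless of how many single replicates reach that level; inconclusive = mean under 30% yet at least half of replicates reach 30%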;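 note: positive control wells lacked labelled fibronectin entirely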
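Assay system: AH1F fibroblasts assembling fluorescent fibronectin matrix; Amount: 10000 AH1F cells per well; Buffer or medium: DMEM, 2% serum; Probe or stimulus: Alexa488-fibronectin, 24 nM final in well; Doses: single compound dose, delivered by pin transfer; Incubation: 1 h adhesion, overnight exposure; Measured by: fluorescence 485/525 nm; Read-out: fibronectin deposition inhibition.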
PGC1a acetyl inh: modulators of PGC1a acetylation; U2OS PGC1a acetylation, AlphaScreen anti-acetyl-lysine; with virally co-expressed GCN5 acetyltransferase; inhibition, % at 15.6 µM; 0.17% of 350,000 active; AID 651687;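 active = every replicate shows inhibition of at least 40%; inconclusive = mean inhibition at least 40% but some replicate below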;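 note: 0% = neutral control wells and 100% = positive control wells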
* hit, by the source's call; ? = inconclusive; . = no result given; ! = repeats disagree. This is a sample that favours compounds with a hit; in the whole collection about 1.9% have one here.

SMILES	Xi reactivation	Cneo AK release	DENV2 CPE rescue	F508del corr	FN deposit inh	PGC1a acetyl inh
COc1ccccc1C(=O)N1C[C@H]2[C@@H](c3ccccc31)[C@@H](CO)N2C(=O)C1CCCC1	0.1	-2.1	5.9	2.5	-0.1	-14.3
CO[C@H]1CN(C)C(=O)c2ccc(NC(=O)NC(C)C)cc2OC[C@@H](C)N(Cc2cocn2)C[C@H]1C	0.1	-3.0	.	1.4	-1.2	1.0
CC(=O)Nc1cc(-c2ccc(C(=O)NC3CC3)cc2)cn2c(-c3cccc(C(F)(F)F)c3)cnc12	0.1	-1.1	38.3*	3.1	-0.5	1.5
CC(C)NC(=O)N1CC2(C1)[C@H](c1ccccc1)[C@@H](CO)N2C(=O)c1ccccn1	0.2	.	32.7*	0.1	.	4.7
CCC(=O)NC[C@H]1[C@H](c2ccc(-c3cccc(F)c3)cc2)[C@H](CO)N1C(=O)CC	0.1	3.2	28.8*	2.7	.	3.4
C[C@@H]1CN([C@@H](C)CO)C(=O)c2cc(C#CC3CC3)cnc2O[C@H]1CN(C)Cc1ccccn1	-0.8	0.6	-7.4	-0.4	5.6	-1.8
C[C@H]1CCCCO[C@H](CN(C)C(=O)NC2CCCCC2)[C@@H](C)CN([C@@H](C)CO)C(=O)c2cc(NC(=O)Nc3ccccc3)ccc2O1	0.1	2.3	26.9*	-1.2	12.7	13.7
Cc1noc(C)c1S(=O)(=O)N(C)C[C@@H]1Oc2ccc(NS(=O)(=O)c3ccc(F)cc3)cc2CC(=O)N([C@@H](C)CO)C[C@@H]1C	0.8	.	12.0	-0.7	.	-0.3
Cc1ccc(S(=O)(=O)N[C@H]2CC[C@H](CCNC(=O)C3CCCC3)O[C@@H]2CO)cc1	0.2	95.4*	72.0*	0.5	10.0	2.2
C[C@H](CO)N1C[C@H](C)[C@@H](CN(C)Cc2ccc(C(=O)O)cc2)Oc2ccc(NC(=O)NC3CCCCC3)cc2C1=O	-0.4	-0.4	44.9*	0.7	.	-6.9
COc1cccc(-c2ccc(C3[C@@H]4CN(C(=O)Nc5ccccc5F)C[C@H]3N4)cc2)c1 (stereo partly drawn)	0.0	.	32.1*!	1.4	7.2	-21.6
CC(OC(=O)/C=C/c1cccc(Cl)c1)C(=O)NC1CCCCC1C (stereo not drawn)	0.0	-0.7	90.5*	1.5	-11.9	.
Cc1ccc(S(=O)(=O)N[C@@H]2CC[C@@H](CCNC(=O)C3CCOCC3)O[C@H]2CO)cc1	0.0	-3.1	21.1*	-0.1	-2.4	-2.0
CC(C)NC(=O)N(C)C[C@@H]1Oc2ccc(NS(C)(=O)=O)cc2C(=O)N([C@@H](C)CO)C[C@@H]1C	-1.1	5.1	20.4*	-3.1	-8.0	-0.7
C[C@H]1CN([C@@H](C)CO)C(=O)c2cc(NC(=O)NC3CCCCC3)ccc2O[C@@H]1CN(C)Cc1ccc(C(=O)O)cc1	0.1	2.4	-5.5	0.5	.	2.7
CC(C)[C@H](CO)NC(=O)[C@H]1O[C@@H](n2ccc(N)nc2=O)[C@H](O)[C@@H]1O	.	-0.4	2.4	-3.0	-5.1	-1.2
C[C@H](CO)N1C[C@H](C)[C@@H](CN(C)Cc2ccc(C(F)(F)F)cc2)Oc2ccc(N(C)C)cc2CC1=O	-0.6	3.1	-3.5	0.9	.	-13.5
C/C=C/c1ccc2c(c1)O[C@@H](CN(C)S(=O)(=O)c1ccc(C)cc1)[C@@H](C)CN([C@H](C)CO)S2(=O)=O	-0.1	-1.1	14.3	1.0	.	-16.3
C[C@@H]1CN([C@@H](C)CO)C(=O)c2cccc(NC(=O)Nc3cccc4ccccc34)c2O[C@H]1CN(C)C(=O)NC1CCCCC1	-0.1	.	.	0.6	.	-0.6
N#C[C@H]1[C@@H](c2ccc(C#Cc3ccccc3F)cc2)[C@@H](CO)N1C(=O)C1CCCC1	0.0	.	32.9*	1.6	10.7	.
C[C@H](CO)N1C[C@H](C)[C@@H](CN(C)C(=O)C2CCOCC2)Oc2ncc(C#CCc3ccccc3)cc2C1=O	0.3	86.4*	.	-1.6	.	-7.1
Cc1ccc(NC(=O)COC(=O)CCn2c(C)csc2=O)c([N+](=O)[O-])c1	0.6	.	-0.5	6.2	7.4	-3.4
CC(=O)N(C)C[C@H]1Oc2cc(-c3cncnc3)ccc2S(=O)(=O)N([C@H](C)CO)C[C@H]1C	-0.5	-0.8	5.3	-3.9	-12.9	8.5
CCCNC(=O)N1[C@H](C#N)[C@H](c2ccc(-c3cccc(OC)c3)cc2)[C@H]1CO	0.2	-3.8	58.4*	0.4	1.4	-0.5
COc1ccc2c3c([nH]c2c1)[C@@H](CO)N(C)CC31CN(C(=O)Nc2c(C)noc2C)C1	0.3	.	.	.	.	.
SMILES	Xi reactivation	Cneo AK release	DENV2 CPE rescue	F508del corr	FN deposit inh	PGC1a acetyl inh
Cc1onc(-c2ccccc2Cl)c1C(=O)N1CCN(c2cccc(Cl)c2)CC1	0.9	0.8	-2.3	8.1*	23.8	4.5
C[C@H](CO)N1C[C@H](C)[C@@H](CN(C)C)Oc2c(NC(=O)Cc3cn(C)c4ccccc34)cccc2C1=O	0.1	.	.	.	.	.
Cc1ccc(-c2ccc3c(c2)O[C@H](CN(C)C(=O)Nc2ccc(F)cc2)[C@@H](C)CN([C@@H](C)CO)S3(=O)=O)cc1	-1.4	1.7	14.4	11.7*	-0.7	-2.5
COc1ccc(Cl)cc1NC(=O)CN(C)CC(=O)Nc1cc(OC)c(OC)c(OC)c1	0.0	-2.1	-8.9	12.6*	11.7	-8.2
C[N+]1(C)CCC(=C2c3ccccc3CC(=O)c3sccc32)CC1	.	0.1	.	.	4.2	93.7*
CC1(N2CCCCC2)C(=O)c2ccccc2C1=O	0.0	.	?	1.5	5.6	10.3
Cc1cc(C)c2[nH]c(C(=O)Nc3ccc4c(c3)OCO4)cc2c1	-0.1	.	24.4*	2.4	-0.8	-17.2
COCCNc1nc(Nc2ccccc2Cl)c2sccc2n1	0.1	-1.0	38.0*	0.3	2.0	.
CC(=O)NC[C@H]1[C@@H](c2ccc(-c3cccc(F)c3)cc2)[C@H](CO)N1C(C)=O	0.0	1.4	7.5	-1.0	.	-0.1
Cc1ccc(NC(=O)CN(C)C(=O)c2ccccc2OCc2c(C)noc2C)cc1	0.3	1.8	-11.3	-3.5	8.5	-6.3
C[C@@H]1CN([C@@H](C)CO)C(=O)c2cccc(NC(=O)c3ccc(-c4nccs4)cc3)c2O[C@H]1CN(C)S(=O)(=O)c1cccs1	0.0	-0.8	-0.5	0.7	2.7	-7.2
Cc1ccc(S(=O)(=O)N(C)C)cc1NC(=O)COc1ccc(-c2nnco2)cc1	-0.1	-3.4	12.3	0.6	-0.5	2.3
Cc1ccccc1S(=O)(=O)N(C)C[C@H]1OCc2ccccc2-c2c(n(C)c3ccccc23)C(=O)N([C@@H](C)CO)C[C@@H]1C	0.0	1.8	0.5	-7.5	-9.0	7.6
CC(=O)n1cc([C@@H]2C=C(C(=O)O)O[C@H](OCc3ccc(CO)cc3)C2)c2ccccc21	0.0	-1.1	28.5*!	-2.5	-8.9	11.7
C[C@@H]1CN([C@@H](C)CO)C(=O)c2cc(NC(=O)Nc3ccc(C(F)(F)F)cc3)ccc2O[C@@H]1CN(C)C(=O)NC1CCCCC1	1.3	0.3	100.9*	3.2	.	1.0
CNC(=O)C[C@@H]1CC[C@@H]2[C@H](COc3ccc(NC(=O)c4cc(C)on4)cc3C(=O)N2C)O1	0.1	95.8*	.	0.3	3.9	5.3
